Source: ChEMBL document CHEMBL1139395 (J Med Chem, 2008)
Values after ≈ are worked out from the molar mass of the structure shown.

Key:
[1] = system: Haemophilus influenzae; test: Antibacterial activity against Haemophilus influenzae ATCC 51907; format: functional
[2] = system: Streptococcus pneumoniae; test: Antibacterial activity against Streptococcus pneumoniae ATCC 6303-infeceted Sprague-Dawley rat assessed as reduction in lung bacterial density at 25 mg/kg, po administered twice at 18 and 26 hrs after bacterial challenge measured at 72 hrs postinfection; format: functional
In short: (§1)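 Male Sprague-Dawley rats (185-224 g), anesthetized, infected intratracheally with 0.2 mL (0.9 × 10⁷ CFU) S. pneumoniae ATCC 6303 serotype 3 grown overnight in enriched broth. Oral dosing in D5W at 18 and 26 h postinfection, 10 per group. Lungs homogenized for CFU at 72 h; mean log₁₀ CFU ± SEM against vehicle controls.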

[3] = Half life in Sprague-Dawley rat; format: ADME, organism-based; settings: in vivo
[4] = Bioavailability in Sprague-Dawley rat; format: ADME, organism-based; settings: in vivo
[5] = system: Streptococcus pneumoniae; test: Antibacterial activity against Streptococcus pneumoniae ATCC 10015; format: functional
[6] = Clearance in Sprague-Dawley rat; format: ADME, organism-based; settings: in vivo
[7] = biological target: DNA gyrase (Staphylococcus aureus, UniProt P0A0K8+P20831); test: Inhibition of Staphylococcus aureus DNA gyrase; format: protein-complex assay
[8] = Inhibition of Escherichia coli topoisomerase 4
[9] = Inhibition of Escherichia coli DNA gyrase
[10] = system: Streptococcus pneumoniae; test: Antibacterial activity against Streptococcus pneumoniae ATCC 6303-infeceted Sprague-Dawley rat assessed as reduction in lung bacterial density at 50 mg/kg, po administered twice at 18 and 26 hrs after bacterial challenge measured at 72 hrs postinfection; format: functional; in short: as §1
[11] = Volume of distribution at steady state in Sprague-Dawley rat; format: ADME, organism-based; settings: in vivo, read-out: Vdss
[12] = system: Streptococcus pneumoniae; test: Antibacterial activity against Streptococcus pneumoniae ATCC 6303; format: functional
[13] = system: Staphylococcus aureus; test: Antibacterial activity against Staphylococcus aureus ATCC 29213 in absence of human serum; format: functional
[14] = system: Staphylococcus aureus; test: Antibacterial activity against Staphylococcus aureus ATCC 29213 in presence of human serum; format: functional
In short: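 Broth microdilution MIC per CLSI methods (modified), with human serum added to the liquid medium at a final 50% for S. aureus ATCC 29213.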

[15] = system: Staphylococcus aureus; test: Antibacterial activity against Staphylococcus aureus ATCC 29213-infected Sprague-Dawley rat assessed as reduction in bacterial density in thigh tissue at 50 mg/kg, iv administered 2 hrs after bacterial challenge measured at 8 hrs postinfection; format: functional
In short: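 Neutropenic male Sprague-Dawley rats (175-200 g); cyclophosphamide ip 150 mg/kg at day -4 and 50 mg/kg at day -1. Infection was 0.2 mL of 1 × 10⁷ CFU/mL S. aureus ATCC 29213 in saline, im into the thigh. Single iv tail-vein bolus at 2 h postinfection, D5W vehicle. Thighs homogenized for CFU 6 h post-dose; 0 h controls taken at 2 h. Mean log₁₀ CFU ± SEM; one-way ANOVA with Dunnett's test.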

Sequence of DNA gyrase (P0A0K8 whole entry): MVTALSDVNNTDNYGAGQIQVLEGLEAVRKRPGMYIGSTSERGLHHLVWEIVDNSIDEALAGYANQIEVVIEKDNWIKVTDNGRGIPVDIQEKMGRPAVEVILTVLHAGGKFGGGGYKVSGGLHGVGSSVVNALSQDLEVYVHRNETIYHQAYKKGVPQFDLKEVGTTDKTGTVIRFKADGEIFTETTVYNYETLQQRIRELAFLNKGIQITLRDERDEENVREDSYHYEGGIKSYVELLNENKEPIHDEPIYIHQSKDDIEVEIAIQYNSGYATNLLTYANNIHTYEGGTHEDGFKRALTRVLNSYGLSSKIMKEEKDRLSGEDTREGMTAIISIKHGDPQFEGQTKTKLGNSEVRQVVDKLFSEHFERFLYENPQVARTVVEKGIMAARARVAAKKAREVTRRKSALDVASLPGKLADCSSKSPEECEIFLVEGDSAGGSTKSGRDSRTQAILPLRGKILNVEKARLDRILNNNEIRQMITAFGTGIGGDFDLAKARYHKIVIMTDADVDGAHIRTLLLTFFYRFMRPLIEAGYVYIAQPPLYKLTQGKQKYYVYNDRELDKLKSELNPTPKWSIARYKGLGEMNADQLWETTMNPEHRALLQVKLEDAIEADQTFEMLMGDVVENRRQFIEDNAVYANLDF
Sequence of DNA gyrase (P20831 whole entry): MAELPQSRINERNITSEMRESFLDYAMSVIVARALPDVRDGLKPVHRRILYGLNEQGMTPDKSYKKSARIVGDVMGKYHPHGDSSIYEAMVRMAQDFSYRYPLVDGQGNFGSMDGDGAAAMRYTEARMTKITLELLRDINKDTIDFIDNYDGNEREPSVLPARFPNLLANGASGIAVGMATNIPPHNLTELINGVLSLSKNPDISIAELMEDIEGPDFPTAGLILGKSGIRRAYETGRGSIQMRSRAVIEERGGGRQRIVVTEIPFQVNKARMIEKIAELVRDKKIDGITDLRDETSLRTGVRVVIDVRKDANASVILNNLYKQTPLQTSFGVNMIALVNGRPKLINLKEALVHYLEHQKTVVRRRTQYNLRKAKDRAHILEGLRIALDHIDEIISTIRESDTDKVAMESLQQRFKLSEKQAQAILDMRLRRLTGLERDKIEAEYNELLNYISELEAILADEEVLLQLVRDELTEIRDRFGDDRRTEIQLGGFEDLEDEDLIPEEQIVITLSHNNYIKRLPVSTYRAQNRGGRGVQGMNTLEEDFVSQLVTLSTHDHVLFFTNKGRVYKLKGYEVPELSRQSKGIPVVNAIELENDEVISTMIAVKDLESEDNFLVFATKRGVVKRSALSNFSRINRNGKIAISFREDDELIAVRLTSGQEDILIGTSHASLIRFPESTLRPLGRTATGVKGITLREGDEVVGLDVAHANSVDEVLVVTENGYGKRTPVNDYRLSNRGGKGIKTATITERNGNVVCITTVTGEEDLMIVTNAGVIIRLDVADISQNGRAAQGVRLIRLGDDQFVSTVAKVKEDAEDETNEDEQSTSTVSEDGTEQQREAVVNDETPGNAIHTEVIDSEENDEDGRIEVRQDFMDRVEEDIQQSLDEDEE

Compound | MIC [1] [µg/mL] | log10cfu [2] | half-life [3] [min] | bioavailability [4] [%] | MIC [5] [µg/mL] | clearance [6] [mL/min/kg] | Ki [7] [nM] | Ki [8] [nM] | Ki [9] [nM] | log10cfu [10] | Vd [11] [L/kg] | MIC [12] [µg/mL] | MIC [13] [µg/mL] | MIC [14] [µg/mL] | log10cfu [15]
CCNC(=O)Nc1nc2cc(-c3cccnc3)cc(-c3ncccc3F)c2[nH]1 | 1 (≈ 2.66 µM) | 4.8 | 42 | 88.4 | 0.004 (≈ 0.0106 µM) | 14.4 | 14 | 23 | < 4 | 5.6 | 1.6 | 0.008 (≈ 0.0213 µM) | 0.031 (≈ 0.0824 µM) | 0.5 | 1.5
CCNC(=O)Nc1nc2cc(-c3cnc(OC)nc3)c(OC)cc2[nH]1 | 4 (≈ 11.7 µM) | – | – | – | 0.125 (≈ 0.365 µM) | – | 44 | 680 | 15 | – | – | – | 2 (≈ 5.84 µM) | 8 | –
CCOC(=O)Nc1nc2cc(/C=C/c3ccc(O)cc3)ccc2[nH]1 | > 16 | – | – | – | > 16 | – | 2000 | > 60000 | 20000 | – | – | – | > 16 | > 16 | –
CCNC(=O)Nc1nc2cc(-n3cnc(C(=O)NC4CC4)c3)c(F)cc2[nH]1 | 4 (≈ 10.8 µM) | – | – | – | 0.063 (≈ 0.17 µM) | – | 10 | 78 | < 4 | – | – | – | 4 (≈ 10.8 µM) | 8 | –
CCNC(=O)Nc1nc2cc(-c3cccnc3)c(F)cc2[nH]1 | 16 (≈ 53.5 µM) | – | – | – | 0.25 (≈ 0.835 µM) | – | 38 | 680 | 33 | – | – | – | 1 (≈ 3.34 µM) | 16 | –
CCNC(=O)Nc1nc2cc(-c3cccnc3)c(C)cc2[nH]1 | 16 (≈ 54.2 µM) | – | – | – | 0.5 (≈ 1.69 µM) | – | 85 | 1400 | 61 | – | – | – | 16 (≈ 54.2 µM) | > 16 | –
CCNC(=O)Nc1nc2cc(-c3cccnc3)ccc2[nH]1 | 16 (≈ 56.9 µM) | – | – | – | 2 (≈ 7.11 µM) | – | 130 | 2300 | 81 | – | – | – | 16 (≈ 56.9 µM) | > 16 | –
CCNC(=O)Nc1nc2cc(-c3ccccc3)ccc2[nH]1 | > 16 | – | – | – | > 16 | – | 470 | 9500 | 400 | – | – | – | > 16 | > 16 | –
CCNC(=O)Nc1nc2cc(-c3cccnc3)c(OC)cc2[nH]1 | > 16 | – | – | – | 2 (≈ 6.42 µM) | – | 190 | 3500 | 130 | – | – | – | 16 (≈ 51.4 µM) | > 16 | –
CCNC(=O)Nc1nc2cc(-c3cccnc3)c(N3CCCCC3)cc2[nH]1 | > 16 | – | – | – | 2 (≈ 5.49 µM) | – | 81 | 3300 | 120 | – | – | – | 16 (≈ 43.9 µM) | > 16 | –
CCNC(=O)Nc1nc2cc(-c3cncnc3)cc(-n3cccn3)c2[nH]1 | 0.25 (≈ 0.718 µM) | – | – | – | < 0.008 | – | 16 | 58 | < 4 | – | – | – | 0.031 (≈ 0.089 µM) | 0.25 | –
CCNC(=O)Nc1nc2cc(-n3cnc(C(=O)NC4CC4)c3)cc(-n3cccn3)c2[nH]1 | 0.25 (≈ 0.596 µM) | – | – | – | 0.003 (≈ 0.00715 µM) | – | 10 | 12 | < 4 | – | – | – | 0.5 (≈ 1.19 µM) | 4 | –
CCNC(=O)Nc1nc2cc(-c3cccnc3)cc(-c3ccccn3)c2[nH]1 | 2 (≈ 5.58 µM) | – | – | – | 0.004 (≈ 0.0112 µM) | – | 7 | 14 | < 4 | – | – | – | 0.031 (≈ 0.0865 µM) | 2 | –
CCNC(=O)Nc1nc2cc(-c3cccnc3)cc(-c3cccnc3)c2[nH]1 | > 16 | – | – | – | 0.5 (≈ 1.4 µM) | – | 17 | 1300 | 6 | – | – | – | 4 (≈ 11.2 µM) | 16 | –
CCNC(=O)Nc1nc2cc(-c3cccnc3)cc(OCc3ccccc3)c2[nH]1 | > 16 | – | – | – | 1 (≈ 2.58 µM) | – | 35 | 390 | 18 | – | – | – | 2 (≈ 5.16 µM) | > 16 | –
CCNC(=O)Nc1nc2cc(-c3cccnc3)cc(C(=O)OC)c2[nH]1 | 0.5 (≈ 1.47 µM) | – | – | – | 0.016 (≈ 0.0471 µM) | – | 8 | 35 | < 4 | – | – | – | 0.063 (≈ 0.186 µM) | 0.5 | –
CCNC(=O)Nc1nc2cc(-c3cccnc3)cc(-n3cccn3)c2[nH]1 | 1 (≈ 2.88 µM) | – | – | – | 0.008 (≈ 0.023 µM) | – | 15 | 46 | < 4 | – | – | – | 0.063 (≈ 0.181 µM) | 4 | –
CCNC(=O)Nc1nc2cc(-c3ccn(C)c(=O)c3)cc(-c3ncccc3F)c2[nH]1 | 0.125 (≈ 0.308 µM) | – | – | – | < 0.008 | – | 23 | 11 | < 4 | – | – | – | 0.016 (≈ 0.0394 µM) | 0.032 | –
CCNC(=O)Nc1nc2cc(-c3cncnc3)ccc2[nH]1 | 2 (≈ 7.08 µM) | – | – | – | 0.5 (≈ 1.77 µM) | – | 49 | 1100 | 20 | – | – | – | 4 (≈ 14.2 µM) | 4 | –
CCNC(=O)Nc1nc2cc(-n3cnc(C(=O)NC4CC4)c3)cc(-c3ccccn3)c2[nH]1 | 0.125 (≈ 0.29 µM) | – | – | – | 0.002 (≈ 0.00465 µM) | – | 12 | 7 | < 4 | – | – | – | 0.063 (≈ 0.146 µM) | 0.25 | –
CCNC(=O)Nc1nc2cc(-c3cccnc3)cc(C(=O)NC)c2[nH]1 | 16 (≈ 47.3 µM) | – | – | – | 0.063 (≈ 0.186 µM) | – | 26 | 150 | 5 | – | – | – | 16 (≈ 47.3 µM) | > 16 | –
CC(=O)NC[C@H]1CN(c2ccc(N3CCOCC3)c(F)c2)C(=O)O1 [LINEZOLID] | – | 2.5 | – | – | – | – | – | – | – | 5.9 | – | 0.4 (≈ 1.19 µM) | – | – | –
CO[C@@H]1[C@@H](OC(N)=O)[C@@H](O)[C@H](Oc2ccc3c(O)c(NC(=O)c4ccc(O)c(CC=C(C)C)c4)c(=O)oc3c2C)OC1(C)C [NOVOBIOCIN] | 0.063 (≈ 0.103 µM) | – | – | – | 2 (≈ 3.26 µM) | – | – | – | – | – | – | – | 0.125 (≈ 0.204 µM) | > 16 | –
